Laboratory results as given in ChEMBL document CHEMBL1123517, “Synthesis and antiallergic activity of a novel series of 5-lipoxygenase inhibitors” (J Med Chem, 1986).

Experiments:
Cavia porcellus [1] = assay: In vivo inhibition of ovalbumin induced bronchoconstriction in guinea pig by 50 mg/kg 10 min prior to challenge.; type: functional
How it was run: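 Male Hartley guinea pigs (350–600 g) sensitized to OA (5 mg ip + 5 mg sc), used 3–5 weeks later under pentobarbital (50 mg/kg ip), artificially ventilated. Indomethacin 10 mg/kg iv 9 min before challenge, chlorpheniramine 1.0 mg/kg iv 1 min later. Drug 50 mg/kg id 10 min before aerosolized 1% OA; controls saline.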

[2] = target: T1, Polyunsaturated fatty acid 5-lipoxygenase (Rattus norvegicus, UniProt P12527); assay: In vitro for inhibition of 5-HETE production in isolated rat polymorphonuclear leukocytes (PMNs); type: functional
T1 sequence (P12527 whole entry): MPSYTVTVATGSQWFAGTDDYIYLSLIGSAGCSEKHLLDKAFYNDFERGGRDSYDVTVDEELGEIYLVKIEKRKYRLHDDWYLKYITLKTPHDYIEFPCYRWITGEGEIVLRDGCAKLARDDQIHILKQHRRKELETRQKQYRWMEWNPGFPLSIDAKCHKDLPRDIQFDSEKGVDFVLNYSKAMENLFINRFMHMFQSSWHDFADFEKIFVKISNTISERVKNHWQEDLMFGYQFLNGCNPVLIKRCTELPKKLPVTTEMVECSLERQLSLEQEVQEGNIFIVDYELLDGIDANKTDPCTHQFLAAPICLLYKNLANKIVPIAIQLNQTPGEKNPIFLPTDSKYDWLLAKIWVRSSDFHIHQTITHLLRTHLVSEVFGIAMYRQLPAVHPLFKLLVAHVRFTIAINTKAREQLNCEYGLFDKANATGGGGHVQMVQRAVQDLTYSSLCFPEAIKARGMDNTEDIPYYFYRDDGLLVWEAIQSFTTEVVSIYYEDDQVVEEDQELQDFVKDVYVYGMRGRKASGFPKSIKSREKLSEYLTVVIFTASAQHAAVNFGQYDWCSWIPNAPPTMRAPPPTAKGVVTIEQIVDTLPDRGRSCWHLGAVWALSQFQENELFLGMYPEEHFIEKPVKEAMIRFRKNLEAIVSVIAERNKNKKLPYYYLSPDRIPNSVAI
How it was run: (§1)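 Peritoneal PMNs from female Wistar rats (150–250 g) given 6% glycogen ip; harvested at 24 h by lavage, resuspended at 2×10^7 cells/mL in HBSS with Ca2+/Mg2+ and 10 mM L-cysteine. Drug or vehicle preincubated 10 min at 37 °C; then A23187 (10 μM) plus 0.5 μCi [14C]arachidonic acid for 10 min. Stopped at pH 3.5, ether-extracted; IC50 per metabolite by nonlinear regression.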

[3] = target: T1, Polyunsaturated fatty acid 5-lipoxygenase; assay: In vitro for inhibition of LTB4 (leukotriene B4) production in isolated rat polymorphonuclear leukocytes (PMNs).; type: functional; how it was run: as §1
Cavia porcellus [4] = species: Cavia porcellus; assay: Competitive inhibition of LTD4-induced contraction of isolated guinea pig tracheal spiral strips
Rattus norvegicus = species: Rattus norvegicus; assay: Compound was tested in vitro for inhibition of 5-HETE production in isolated rat polymorphonuclear leukocytes (PMNs) at 50 uM; type: functional

IC50 [2] | IC50 [3] | SMILES | inhibition in vivo at 50 mg/kg (Cavia porcellus [1]) | pKB (Cavia porcellus [4]) | inhibition at 50 µM (Rattus norvegicus)
14.2 µM | 11.7 µM | COC(=O)CC(=O)Nc1cccc(COc2ccc(C(C)=O)c(O)c2)c1 | 61.4% | 4.94 | 
 |  | COC(=O)CC(=O)Nc1cccc(COc2ccc(C(C)=O)c(OC)c2)c1 | 64.3% |  | 
32.7 µM | 39.3 µM | COC(=O)CCCC(=O)Nc1cccc(COc2ccc(C(C)=O)c(O)c2)c1 | -0.1% |  | 
 |  | CCCCCC(=O)c1ccc(OCc2cccc(NC(=O)CC(=O)OC)c2)cc1OC | 0% |  | 
5.6 µM | 7.09 µM | CCc1ccc(OCc2cccc(NC(=O)CCC(=O)OC)c2)cc1OC | 0.2% |  | 
5.35 µM | 20.4 µM | COC(=O)C1CC(=O)N(c2cccc(COc3ccc(C(C)=O)c(F)c3)c2)C1 (configuration not stated) |  |  | 
 |  | COC(=O)CC(=O)Nc1cccc(COc2ccc(C(C)=O)cc2)c1 | 37.2% |  | < 50%
 |  | CCc1ccc(OCc2cccc(NC(=O)CC(=O)OC)c2)cc1OC | 0.2% |  | 
1.59 µM | 1.7 µM | CCCCCCc1ccc(OCc2cccc(NC(=O)CC(=O)OC)c2)cc1OC | -0.2% |  | 
 |  | COC(=O)C(=O)Nc1cccc(COc2ccc(C(C)=O)c(F)c2)c1 | 57.3% |  | 
3.71 µM | 3.87 µM | CCCCCC(=O)c1ccc(OCc2cccc(NC(=O)CCC(=O)OC)c2)cc1OC | 0% |  | 
 |  | COC(=O)CC(=O)Nc1cccc(COc2cccc(OC)c2)c1 |  |  | < 50%
 |  | CCCCCCc1ccc(OCc2cccc(NC(=O)CCC(=O)OC)c2)cc1OC | 0.2% |  | 
25.1 µM | 39.5 µM | COC(=O)C(=O)Nc1cccc(COc2ccc(C(C)=O)c(O)c2)c1 | 0.1% |  | 
 |  | CCCCCC(=O)c1ccc(OCc2cccc(NC(=O)CCC(=O)OC)c2)cc1O | 0% |  | 
 |  | COC(=O)CCC(=O)Nc1cccc(COc2ccc(C(C)=O)c(F)c2)c1 | 20.8% |  | 
 |  | COC(=O)CCC(=O)Nc1cccc(COc2ccc(C(C)=O)c(O)c2)c1 | 37.9% |  | 
 |  | COC(=O)CCC(=O)Nc1cccc(COc2ccc(C(C)=O)c(OC)c2)c1 | 0.11% |  | 
 |  | COC(=O)CCCC(=O)Nc1cccc(COc2ccc(C(C)=O)c(F)c2)c1 | 0% |  | 
 |  | CCCc1c(OCc2cccc(NC(=O)CC(=O)OC)c2)ccc(C(C)=O)c1O | 24.8% |  | 
 |  | CCCCCC(=O)c1ccc(OCc2cccc(NC(=O)CC(=O)OC)c2)cc1O | -0.5% |  | 
25.5 µM | 22.5 µM | COC(=O)CC(=O)Nc1cccc(COc2ccc(C(C)=O)c(F)c2)c1 | 0% |  | 
41 µM | 21.6 µM | CCCc1c(OCCCCc2nnn[nH]2)ccc(C(C)=O)c1O [TOMELUKAST] | 78.8% |  | 
